Here are results for 35 molecules from ChEMBL document CHEMBL4270543, “Synthesis and biological evaluation of (1-aryl-1H-pyrazol-4-yl) (3,4,5-trimethoxyphenyl)methanone derivatives as tubulin inhibitors” (Eur J Med Chem, 2018).

Active and inactive are the calls of the source. The calls are words filed in the database; no cut-off is given here. Bounds are passed on as bounds.

In experiment [1] the test system is A549. The experiment can be described thus: Antiproliferative activity against human A549 cells after 72 hrs by MTT assay. In kind it is functional, cell-based. The settings on record: A549, 72 h. The gist of the method:
(§1)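 Human tumour cells were exposed to the compound for 72 h, and growth was read by standard MTT assay. IC50 is the concentration giving 50% inhibition, taken as the average of three parallel experiments.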
A general note: Tetrazolium assays rely on reduction of a dye to a coloured formazan, in cell work by metabolically active cells.

Experiment [2] concerns HT-1080. The experiment can be described thus: Antiproliferative activity against human HT1080 cells after 72 hrs by MTT assay. In kind it is functional, cell-based. The settings on record: HT-1080, 72 h. The gist of the method:
as §1

Experiment [3] deals with SGC-7901. Description: Antiproliferative activity against human SGC7901 cells after 72 hrs by MTT assay. Type of experiment: functional, cell-based. The settings on record: SGC-7901, 72 h. The gist of the method: as §1
The test system of experiment [4] is L929. The experiment can be described thus: Cytotoxicity against mouse L929 cells after 72 hrs by MTT assay. In kind it is cell-based. The settings on record: L929, 72 h.
Experiment [5] is filed under the species Sus scrofa. The experiment can be described thus: Inhibition of porcine brain tubulin polymerization at 5 uM preincubated for 1 min followed by GTP addition measured at 1 min time interval for 90 mins by fluorescence assay. In short, it runs like this: (§2)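 Run with a commercial tubulin polymerization kit following the manufacturer's protocol. Tubulin was pre-incubated for 1 min with compound (2.5, 5, 10 or 20 µM) or DMSO vehicle, then GTP was added to start polymerization. Reactions were monitored at 37 °C.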

In experiment [6] the test system is SGC-7901. Description: Cell cycle arrest in human SGC7901 cells assessed as accumulation at G2/M phase at 27 to 108 nM after 24 hrs by propidium iodide staining based flow cytometry (reference value: 15%). In kind it is functional. In general terms: A flow cytometer gives signals particle by particle.
The test system of experiment [7] is SGC-7901. Description: Cell cycle arrest in human SGC7901 cells assessed as accumulation at G2/M phase after 24 hrs by propidium iodide staining based flow cytometry. Type of experiment: functional. In short, it runs like this:
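SGC-7901 cells were treated for 24 h with a vehicle control run in parallel. Cell-cycle phase distribution was obtained by flow cytometry, with G2/M accumulation as the read-out.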

Experiment [8] concerns the target Tubulin (Homo sapiens) (UniProt P68371+Q9H4B7+P0DPH7+P68366+Q13509+Q71U36+P04350+Q3ZCM7+P07437+P68363+Q9BQE3+Q6PEY2+Q13885+Q9BVA1+Q9BUF5). Description: Inhibition of tubulin polymerization in human SGC7901 cells assessed as disruption of microtubule formation at 2 times antiproliferative IC50 after 24 hrs by DAPI staining based immunofluorescence microscopic method. Type of experiment: cell-based. The gist of the method: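 SGC-7901 cells were treated for 24 h at 2-fold their antiproliferative IC50. Cells were stained with anti-α-tubulin-FITC antibody and then DAPI for DNA, and the microtubule network was examined by confocal microscopy.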

The species entered for experiment [9] is Sus scrofa. Description: (§3) Inhibition of porcine brain tubulin polymerization preincubated for 1 min followed by GTP addition measured at 1 min time interval for 90 mins by fluorescence assay. In short, it runs like this: as §2
Experiment [10] in a line: as §3. The arrangement: species or system Sus scrofa. The gist of the method:
as §2

The species named for experiment [11] is Sus scrofa. Description: Inhibition of porcine brain tubulin polymerization at 2.5 uM preincubated for 1 min followed by GTP addition measured at 1 min time interval for 90 mins by fluorescence assay. The gist of the method:
as §2

One may read the IC50 as the concentration needed to halve the response being measured. Regarding `COc1cc(C(=O)c2cnn(-c3ccccc3)c2N)cc(OC)c1OC`, the IC50 in [1] stood at 11.3 µM; in [2], 5 µM; in experiment [3], 24.7 µM.
Take `COc1cc(C(=O)c2cnn(-c3ccc(C(C)C)cc3)c2)cc(OC)c1OC`: the IC50 in [1] is over 30 µM; in experiment [2], 17 µM; in [3] it was over 30 µM.
For `COc1cc(C(=O)c2cnn(-c3ccc(C(C)C)cc3)c2N)cc(OC)c1OC`, the IC50 in experiment [1], in experiment [2] and in experiment [3] was over 30 µM each time.
On to `COc1cc(C(=O)c2cnn(-c3ccc(Cl)cc3)c2N)cc(OC)c1OC`, for which the IC50 in experiment [1], in experiment [2] and in experiment [3] was over 30 µM throughout.
As to `COc1cc(/C(=N\O)c2cnn(-c3ccc(C)cc3)c2)cc(OC)c1OC` (mixture of isomers), the IC50 was determined as 96.2 µM in experiment [4], 0.14 µM in [1], 0.09 µM in [2] and 0.071 µM in [3].
`COc1ccc(-n2ncc(C(=O)c3cc(OC)c(OC)c(OC)c3)c2N)cc1`: the IC50 in [1], in [2] and in experiment [3] was over 30 µM in each case.
As for `COc1cc(C(=O)c2cnn(-c3cccc(Br)c3)c2)cc(OC)c1OC`, the IC50 in experiment [1], in experiment [2] and in [3] was over 30 µM in each case.
`CCc1ccc(-n2ncc(C(=O)c3cc(OC)c(OC)c(OC)c3)c2N)cc1`: the IC50 in experiment [1], in [2] and in experiment [3] was over 30 µM each time.
Turning to `COc1cc(C(=O)c2cnn(-c3ccc(C)cc3C)c2)cc(OC)c1OC`, the half-maximal inhibitory concentration (IC50) in [1] was over 30 µM; in experiment [2] it was 22.6 µM; in [3], over 30 µM.
With `COc1cc(C(=O)c2cnn(-c3ccccc3Cl)c2)cc(OC)c1OC`, the IC50 in [1], in experiment [2] and in [3] was over 30 µM throughout.
Consider `COc1cc(C(=O)c2cnn(-c3ccc(C)cc3C)c2N)cc(OC)c1OC`, for which the IC50 in experiment [1], in experiment [2] and in [3] was over 30 µM in each case.
In the case of `COc1cc(C(=O)c2cnn(-c3ccc(F)cc3)c2N)cc(OC)c1OC`, the IC50 in experiment [1], in [2] and in experiment [3] was over 30 µM in each case.
With `COc1cc(C(=O)c2cnn(-c3cc(C)cc(C)c3)c2)cc(OC)c1OC`, the figures for the IC50 in experiment [1], in [2] and in experiment [3] were 2.3 µM, 1.6 µM and 1.9 µM, respectively.
Take `CC(=O)O[C@H]1C(=O)[C@@]2(C)[C@H]([C@H](OC(=O)c3ccccc3)[C@]3(O)C[C@H](OC(=O)[C@H](O)[C@@H](NC(=O)c4ccccc4)c4ccccc4)C(C)=C1C3(C)C)[C@]1(OC(C)=O)CO[C@@H]1C[C@@H]2O`: the inhibition result in experiment [5] was “inactive”.
`COc1cc(C(=O)c2cnn(-c3cccc(Cl)c3)c2N)cc(OC)c1OC`: the IC50 in experiment [1], in experiment [2] and in experiment [3] was over 30 µM in each case.
Consider `COc1cc(C(=O)c2cnn(-c3ccc(C)cc3)c2N)cc(OC)c1OC`, for which the IC50 in experiment [1] was 20.6 µM; in experiment [2], over 30 µM; in [3], 29.6 µM.
`COc1cc(C(=O)c2cnn(-c3ccc(C)cc3)c2)cc(OC)c1OC`: the results for the Activity result in [6] and in [7] were “<=68%” and “Dose-dependent effect”, respectively. Also, the IC50 in experiment [4] worked out at 65.7 µM; in [1] it was 0.11 µM; in experiment [2], 0.16 µM; in experiment [3] it was 0.054 µM; in [10], 9.17 µM. In [8], the inhibition result is “Active”. Also, the inhibition entry in [9] is “Dose-dependent effect”.
Turning to `COc1cc(C(=O)c2cnn(-c3ccc(Cl)cc3)c2)cc(OC)c1OC`, the IC50 in experiment [1], in experiment [2] and in experiment [3] was over 30 µM in each case.
Regarding `CCc1ccc(-n2cc(C(=O)c3cc(OC)c(OC)c(OC)c3)cn2)cc1`, the IC50 is 16.3 µM in [1], 3.1 µM in experiment [2] and 7.8 µM in experiment [3].
On the same counts, the results for `COc1cc(C(=O)c2cnn(-c3ccccc3Br)c2N)cc(OC)c1OC` are over 30 µM, over 30 µM and over 30 µM.
For `COc1cc(C(=O)c2cnn(-c3ccccc3C)c2N)cc(OC)c1OC`, the IC50 in experiment [1], in experiment [2] and in experiment [3] was over 30 µM in each case.
For the molecule `COc1cc(C(=O)c2csc(-c3ccccc3)n2)cc(OC)c1OC`, the inhibition result in experiment [11] and in [8] was “Active” throughout. Further, the IC50 in [4] amounted to 21 µM; in experiment [1] it was 0.032 µM; in [2], 0.027 µM; in experiment [3], 0.023 µM.
With `COc1cc(C(=O)c2cnn(-c3cccc(Cl)c3)c2)cc(OC)c1OC`, the figures for the half-maximal inhibitory concentration (IC50) in [1], in [2] and in experiment [3] were 20.4 µM, 3.7 µM and 16.7 µM, respectively.
`COc1cc(C(=O)c2cnn(-c3cccc(Cl)c3C)c2N)cc(OC)c1OC`: the IC50 in experiment [1], in [2] and in [3] was over 30 µM each time.
For `COc1cc(C(=O)c2cnn(-c3ccccc3)c2)cc(OC)c1OC`, the IC50 was 8.6 µM in experiment [1], 19.4 µM in experiment [2] and over 30 µM in experiment [3].
Consider `COc1ccc(-n2cc(C(=O)c3cc(OC)c(OC)c(OC)c3)cn2)cc1`, for which the results for the IC50 in experiment [1], in [2] and in [3] were 18.7 µM, over 30 µM and 17.9 µM, respectively.
Regarding `COc1cc(C(=O)c2cnn(-c3ccc(F)cc3)c2)cc(OC)c1OC`, the IC50 in experiment [1] came out at 14 µM; in experiment [2], 2.8 µM; in experiment [3] it was 6.5 µM.
`COc1cc(C(=O)c2cnn(-c3cccc(Br)c3)c2N)cc(OC)c1OC`: the IC50 in experiment [1], in experiment [2] and in [3] was over 30 µM throughout.
`COc1cc(C(=O)c2cnn(-c3cc(C)ccc3C)c2)cc(OC)c1OC`: the IC50 in experiment [1] was 2.6 µM; in [2], 12.9 µM; in [3], 3.7 µM.
As for `COc1cc(C(=O)c2cnn(-c3cc(C)ccc3C)c2N)cc(OC)c1OC`, the half-inhibitory concentration (IC50) in [1], in experiment [2] and in experiment [3] was over 30 µM throughout.
For the molecule `COc1cc(C(=O)c2cnn(-c3ccccc3Br)c2)cc(OC)c1OC`, the IC50 in [1], in experiment [2] and in experiment [3] was over 30 µM in each case.
Regarding `COc1cc(C(=O)c2cnn(-c3cccc(Cl)c3C)c2)cc(OC)c1OC`, the IC50 in experiment [1], in [2] and in experiment [3] was over 30 µM throughout.
As for `COc1cc(C(=O)c2cnn(-c3ccccc3Cl)c2N)cc(OC)c1OC`, the IC50 in [1], in [2] and in [3] was over 30 µM throughout.
Regarding `COc1cc(C(=O)c2cnn(-c3ccccc3C)c2)cc(OC)c1OC`, the IC50 in experiment [1], in experiment [2] and in [3] was over 30 µM throughout.
As to `COc1cc(C(=O)c2cnn(-c3cc(C)cc(C)c3)c2N)cc(OC)c1OC`, the IC50 in [1], in [2] and in experiment [3] was over 30 µM each time.
